Source: ChEMBL document CHEMBL1127442, “Triazolinone biphenylsulfonamide derivatives as orally active angiotensin II antagonists with potent AT1 receptor affinity and enhanced AT2 affinity” (J Med Chem, 1994)
Several values for one entry are separate records, joined by “and”; a condition that tells them apart may be missing. Equal values may be shown once. Activity calls are given as the source filed them. The calls are words filed in the database; no cut-off is given here.

Tests used:
[1] = system: Rattus norvegicus; assay: Inhibition of AII pressor response by the compound in conscious, normotensive rats, at 1 (mg/kg) intravenous dose; format: functional
Method in brief: (§1)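 Male Sprague-Dawley rats (300-400 g) were conscious and catheterized for iv dosing and arterial pressure. Compound was given iv or po as the potassium salt in water, with PEG 400 for some oral doses. […] Peak inhibition is the mean of ≥2 rats.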

[2] = biological target: T1, Type-2 angiotensin II receptor (Rattus norvegicus, UniProt P35351); assay: In vitro inhibitory activity against angiotensin II rat midbrain AT2 receptor using radioligand [125I]-Sar Ile-AII
T1 sequence (P35351 whole entry): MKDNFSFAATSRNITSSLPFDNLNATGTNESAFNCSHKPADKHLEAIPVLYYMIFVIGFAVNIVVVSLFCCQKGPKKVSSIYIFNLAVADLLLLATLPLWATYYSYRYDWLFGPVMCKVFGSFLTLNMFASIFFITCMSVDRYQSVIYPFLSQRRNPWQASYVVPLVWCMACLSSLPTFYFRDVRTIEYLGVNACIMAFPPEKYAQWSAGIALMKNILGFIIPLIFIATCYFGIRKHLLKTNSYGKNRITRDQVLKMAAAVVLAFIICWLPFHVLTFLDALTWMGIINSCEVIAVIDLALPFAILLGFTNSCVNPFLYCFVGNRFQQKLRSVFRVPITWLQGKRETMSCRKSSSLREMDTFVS
Method in brief: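 Dithiothreitol ([…]) was added to the assay mixture to abolish residual AT1 binding. Tubes were run in duplicate, and IC50 came from nonlinear regression of displacement curves.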

[3] = system: Rattus norvegicus; assay: Inhibition of AII pressor response by the compound in conscious, normotensive rats, at 3 (mg/kg) peroral dose; format: functional; method in brief: as §1
[4] = system: Rattus norvegicus; assay: (§2) Time from onset of action until significant (i.e., >=30%) inhibition of pressor response is no longer observed, at 3 (mg/kg) peroral dose; format: functional
[5] = biological target: T2, Type-1 angiotensin II receptor (Oryctolagus cuniculus, UniProt P34976); assay: In vitro inhibitory activity against angiotensin II rabbit aorta AT1 receptor using radioligand [125I]-Sar Ile-AII; format: tissue-based
T2 sequence (P34976 whole entry): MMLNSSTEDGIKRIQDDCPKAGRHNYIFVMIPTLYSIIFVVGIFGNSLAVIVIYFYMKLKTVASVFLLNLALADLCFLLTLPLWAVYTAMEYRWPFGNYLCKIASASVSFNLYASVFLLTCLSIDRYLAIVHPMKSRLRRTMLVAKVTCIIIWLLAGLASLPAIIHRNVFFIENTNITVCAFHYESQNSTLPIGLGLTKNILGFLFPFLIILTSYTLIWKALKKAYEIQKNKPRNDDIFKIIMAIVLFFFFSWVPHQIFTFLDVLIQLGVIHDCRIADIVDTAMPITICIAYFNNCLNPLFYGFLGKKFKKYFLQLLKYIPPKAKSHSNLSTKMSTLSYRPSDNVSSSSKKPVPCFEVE

[6] = system: Rattus norvegicus; assay: (§3) Time from onset of action until significant (i.e., >=30%) inhibition of pressor response is no longer observed, at 1 (mg/kg) intravenous dose; format: functional
[7] = system: Monkey; assay: (§4) Time from onset of action until significant (i.e., >=30%) inhibition of pressor response is no longer observed, at 0.3 (mg/kg) peroral dose; format: functional, Cercopithecidae; conditions: in the assay text read “intravenous” for “peroral”
[8] = system: Rattus norvegicus; assay: Inhibition of AII pressor response by the compound in conscious, normotensive rats, at 0.3 (mg/kg) intravenous dose; format: functional; method in brief: as §1
[9] = system: Rattus norvegicus; assay: Time from onset of action until significant (i.e., >=30%) inhibition of pressor response is no longer observed, at 1 (mg/kg) peroral dose; format: functional
Method in brief: (§5)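 Conscious catheterized male Sprague-Dawley rats received compound iv or po as the water-soluble potassium salt, or in PEG 400 orally. AII (0.1 μg/kg iv) boluses were repeated at intervals while the compound was active.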

[10] = system: Rattus norvegicus; assay: as §4; format: functional; method in brief: as §5
[11] = system: Rattus norvegicus; assay: Inhibition of AII pressor response by the compound in conscious, normotensive rats, at 1 (mg/kg) peroral dose; format: functional; method in brief: as §1
[12] = system: Rattus norvegicus; assay: Time from onset of action until significant (i.e., >=30%) inhibition of pressor response is no longer observed, at 3 (mg/kg) intravenous dose; format: functional; method in brief: as §5
[13] = system: Monkey; conditions: Cercopithecidae
[14] = system: Monkey; assay: Inhibition of AII pressor response by the compound in conscious, normotensive monkey, at 3 (mg/kg) peroral dose; NA= Not active; format: functional, organism-based; conditions: Cercopithecidae
Method in brief: (§6)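 Rhesus monkeys were conscious, given furosemide (5 mg/kg iv) the prior evening, and fasted 18 h with water available. They sat chaired with minimal restraint. AII and iv compound went through saphenous or brachial vein catheters, and oral compound by nasogastric tube. Peak % inhibition of the AII pressor response was measured otherwise as in the rat protocol.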

[15] = system: Monkey; assay: Inhibition of AII pressor response by the compound in conscious, normotensive monkey, at 0.3 (mg/kg) intravenous dose; format: functional, Cercopithecidae; method in brief: as §6
[16] = system: Monkey; assay: Time from onset of action until significant (i.e., >=30%) inhibition of pressor response is no longer observed, at 10 (mg/kg) peroral dose; format: functional, Cercopithecidae
Method in brief: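 Conscious rhesus monkeys were pretreated with furosemide (5 mg/kg iv) and fasted 18 h. Compound was given orally by nasogastric tube, and AII challenges were given iv via a venous catheter, otherwise as in rats.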

[17] = system: Monkey; assay: Inhibition of AII pressor response by the compound in conscious, normotensive monkey, at 10 (mg/kg) peroral dose; format: functional, Cercopithecidae; method in brief: as §6
[18] = system: Rattus norvegicus; assay: Time from onset of action until significant (i.e., >=30%) inhibition of pressor response is no longer observed, at 0.1 (mg/kg) intravenous dose; format: functional; method in brief: as §5
[19] = system: Rattus norvegicus; assay: Inhibition of AII pressor response by the compound in conscious, normotensive rats, at 0.3 (mg/kg) peroral dose; format: functional; method in brief: as §1
[20] = system: Rattus norvegicus; assay: Inhibition of AII pressor response by the compound in conscious, normotensive rats, at 0.1 (mg/kg) peroral dose; format: functional; method in brief: as §1
[21] = system: Rattus norvegicus; assay: Inhibition of AII pressor response by the compound in conscious, normotensive rats, at 0.1 (mg/kg) intravenous dose; format: functional; method in brief: as §1
[22] = system: Rattus norvegicus; assay: Time from onset of action until significant (i.e., >=30%) inhibition of pressor response is no longer observed, at 0.1 (mg/kg) peroral dose; format: functional; method in brief: as §5
[23] = system: Monkey; assay: as §2; format: functional, Cercopithecidae
[24] = system: Monkey; assay: Inhibition of AII pressor response by the compound in conscious, normotensive monkey, at 3 (mg/kg) peroral dose; format: functional, Cercopithecidae; method in brief: as §6
[25] = system: Monkey; assay: as §3; format: functional, Cercopithecidae
[26] = system: Rattus norvegicus; assay: Inhibition of AII pressor response by the compound in conscious, normotensive rats, at 3 (mg/kg) intravenous dose; format: functional; method in brief: as §1
[27] = Inhibition of AII pressor response by the compound in conscious, normotensive rhesus monkeys, at 1 (mg/kg) intravenous dose
[28] = system: Monkey; assay: Time from onset of action until significant (i.e., >=30%) inhibition of pressor response is no longer observed, at 10 (mg/kg) peroral dose
[29] = system: Rattus norvegicus; assay: Time from onset of action until significant (i.e., >=30%) inhibition of pressor response is no longer observed, at 0.3 (mg/kg) peroral dose; NA= Not active; format: functional, organism-based; method in brief: as §5
[30] = Inhibition of AII pressor response by the compound in conscious, normotensive rhesus monkeys, at 0.3 (mg/kg) intravenous dose

SMILES | IC50 [2] [nM] | IC50 [5] [nM] | Inhibition [1] [%] | Duration [6] [h] | Duration [7] [h] | Inhibition [8] [%] | Duration [9] [h] | Duration [10] | Inhibition [11] [%] | Duration [12] [h] | other results
O=C(NS(=O)(=O)c1ccccc1-c1ccc(Cn2c(CCCC(F)(F)F)nn(-c3ccccc3C(F)(F)F)c2=O)cc1)c1ccccc1Cl | 910 | 0.36 | 67 | 2.4 | – | – | – | – | – | – | Inhibition [3]: 76%; Duration [4]: >24 h
CCCCc1nn(-c2ccccc2C(F)(F)F)c(=O)n1Cc1ccc(-c2ccccc2S(=O)(=O)NC(=O)C2CC2(C)C)cc1 (stereo unspecified) | 220 | 0.36 | – | – | 3.5 | 84 | >6 | >5.5 h | 76 | – | –
CCCCc1nc(Cl)c(CO)n1Cc1ccc(-c2ccccc2-c2nnn[nH]2)cc1 [LOSARTAN] | – | – | 78 | – | 0.1 | 52 | – | 5.5 h | 58 | >6 | Duration [13]: inactive; inhibition [14]: inactive; Inhibition [15]: 49%; Duration [16]: 2.1 h; Inhibition [17]: 50%

The next lines start with results.

IC50 [2] [nM] | IC50 [5] [nM] | SMILES | Inhibition [1] [%] | Duration [6] [h] | Duration [7] [h] | Inhibition [8] [%] | Duration [9] [h] | Duration [10] | Inhibition [11] [%] | Duration [12] [h] | other results
17 | 0.45 | CCCCc1nn(-c2ccccc2C(F)(F)F)c(=O)n1Cc1ccc(-c2ccccc2S(=O)(=O)NC(=O)OC(C)(C)C)cc1 | – | >6 | – | 78 | >6 | >4.5 h and >3.5 h | – | – | Duration [18]: >4.5 h; Inhibition [19]: 81%; Inhibition [20]: 77%; Inhibition [21]: 76%; Duration [22]: >3 h
120 | 0.26 | CCCCc1nn(-c2ccccc2C(F)(F)F)c(=O)n1Cc1ccc(-c2ccccc2S(=O)(=O)NC(=O)c2ccco2)cc1 | 85 | >6 | – | – | 3.7 | – | 70 | – | Duration [23]: 4 h; Inhibition [24]: 54%
300 | 0.43 | CCCCc1nn(-c2ccccc2C(F)(F)F)c(=O)n1Cc1ccc(-c2ccccc2S(=O)(=O)NC(=O)c2ccccc2)cc1.ClCCl | – | – | 5 | 31 | – | <0.5 h | – | >6 | Duration [25]: >6 h; Inhibition [26]: 87%; Inhibition [27]: 88%; inhibition [19]: inactive; Duration [28]: >4 h; Duration [29]: inactive; Inhibition [30]: 80%
